The results in this text go back to ChEMBL document CHEMBL4118144, “Design, Synthesis, and Testing of Potent, Selective Hepsin Inhibitors via Application of an Automated Closed-Loop Optimization Platform” (J Med Chem, 2018).

In series [1] the target is Dipeptidyl peptidase 4 (Homo sapiens) (UniProt P27487). Briefly: Inhibition of recombinant full length human dipeptidyl peptidase 4 using GP-AMC as substrate at 1 uM after 10 mins by fluorescence spectrophotometric method relative to control. Summed up: (§1)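 Panel of ten serine proteases; percent inhibition read at compound concentrations of 1 µM and 10 µM, each value the mean of 2 experiments.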
Dipeptidyl peptidase 4 (Homo sapiens), sequence (P27487 whole entry, looked up): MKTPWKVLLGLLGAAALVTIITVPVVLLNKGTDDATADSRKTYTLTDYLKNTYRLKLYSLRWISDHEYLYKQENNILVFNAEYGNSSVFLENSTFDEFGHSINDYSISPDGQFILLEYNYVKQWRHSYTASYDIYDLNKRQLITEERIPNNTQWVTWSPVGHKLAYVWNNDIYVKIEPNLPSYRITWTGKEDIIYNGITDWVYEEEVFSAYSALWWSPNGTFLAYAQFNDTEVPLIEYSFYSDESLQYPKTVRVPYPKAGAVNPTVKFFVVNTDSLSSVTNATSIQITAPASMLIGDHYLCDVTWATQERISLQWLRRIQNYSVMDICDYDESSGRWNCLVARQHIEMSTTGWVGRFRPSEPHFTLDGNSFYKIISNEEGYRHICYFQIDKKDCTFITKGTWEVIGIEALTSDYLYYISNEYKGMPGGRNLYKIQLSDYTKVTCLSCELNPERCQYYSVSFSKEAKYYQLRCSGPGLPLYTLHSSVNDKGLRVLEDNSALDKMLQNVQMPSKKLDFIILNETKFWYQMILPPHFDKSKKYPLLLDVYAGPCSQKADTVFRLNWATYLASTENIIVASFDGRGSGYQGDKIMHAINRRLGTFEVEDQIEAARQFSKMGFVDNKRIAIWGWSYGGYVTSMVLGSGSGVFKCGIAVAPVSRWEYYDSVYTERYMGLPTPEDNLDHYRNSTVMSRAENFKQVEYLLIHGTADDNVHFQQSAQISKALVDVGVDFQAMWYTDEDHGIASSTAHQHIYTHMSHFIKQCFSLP

Series [2] addresses Prothrombin (Homo sapiens) (UniProt P00734). Put plainly: Inhibition of human thrombin using Z-Gly-Pro-Arg-AMC as substrate at 1 uM after 60 mins by fluorescence spectrophotometric method relative to control. Summed up:
as §1

Series [3] concerns the target T1, Neutrophil elastase (Homo sapiens) (UniProt P08246).
T1 sequence (whole entry): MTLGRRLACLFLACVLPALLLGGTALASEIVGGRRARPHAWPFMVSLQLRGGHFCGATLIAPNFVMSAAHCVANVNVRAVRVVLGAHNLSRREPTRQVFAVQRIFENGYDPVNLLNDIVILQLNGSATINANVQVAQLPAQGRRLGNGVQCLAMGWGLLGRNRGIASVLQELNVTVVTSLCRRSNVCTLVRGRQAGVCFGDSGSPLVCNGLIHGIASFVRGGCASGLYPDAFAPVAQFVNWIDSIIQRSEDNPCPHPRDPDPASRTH
Put plainly: Inhibition of human ELA2 using N-MeOSuc-Ala-Ala-Pro-Val-pNA as substrate at 10 uM after 60 mins by spectrophotometric method relative to control. Summed up: as §1

Series [4] concerns the target Tryptase (Homo sapiens) (UniProt Q9BZJ3+Q15661+Q9NRR2). Put plainly: Inhibition of recombinant full length human tryptase usingZ-Gly-Pro-Arg-AMC as substrate at 10 uM after 60 mins by fluorescence spectrophotometric method relative to control. The class given is protein assay. Summed up: as §1
The target in series [5] is Urokinase-type plasminogen activator (Homo sapiens, UniProt P00749). Briefly: Inhibition of recombinant C-terminal His10-tagged human uPA (M1 to L431 residues) expressed in mouse NS0 cells using Z-GGR-AMC as substrate after 15 mins by manual fluorescence assay.
For series [6], the target named is T2, Suppressor of tumorigenicity 14 protein (Homo sapiens) (UniProt Q9Y5Y6).
T2 sequence (whole entry): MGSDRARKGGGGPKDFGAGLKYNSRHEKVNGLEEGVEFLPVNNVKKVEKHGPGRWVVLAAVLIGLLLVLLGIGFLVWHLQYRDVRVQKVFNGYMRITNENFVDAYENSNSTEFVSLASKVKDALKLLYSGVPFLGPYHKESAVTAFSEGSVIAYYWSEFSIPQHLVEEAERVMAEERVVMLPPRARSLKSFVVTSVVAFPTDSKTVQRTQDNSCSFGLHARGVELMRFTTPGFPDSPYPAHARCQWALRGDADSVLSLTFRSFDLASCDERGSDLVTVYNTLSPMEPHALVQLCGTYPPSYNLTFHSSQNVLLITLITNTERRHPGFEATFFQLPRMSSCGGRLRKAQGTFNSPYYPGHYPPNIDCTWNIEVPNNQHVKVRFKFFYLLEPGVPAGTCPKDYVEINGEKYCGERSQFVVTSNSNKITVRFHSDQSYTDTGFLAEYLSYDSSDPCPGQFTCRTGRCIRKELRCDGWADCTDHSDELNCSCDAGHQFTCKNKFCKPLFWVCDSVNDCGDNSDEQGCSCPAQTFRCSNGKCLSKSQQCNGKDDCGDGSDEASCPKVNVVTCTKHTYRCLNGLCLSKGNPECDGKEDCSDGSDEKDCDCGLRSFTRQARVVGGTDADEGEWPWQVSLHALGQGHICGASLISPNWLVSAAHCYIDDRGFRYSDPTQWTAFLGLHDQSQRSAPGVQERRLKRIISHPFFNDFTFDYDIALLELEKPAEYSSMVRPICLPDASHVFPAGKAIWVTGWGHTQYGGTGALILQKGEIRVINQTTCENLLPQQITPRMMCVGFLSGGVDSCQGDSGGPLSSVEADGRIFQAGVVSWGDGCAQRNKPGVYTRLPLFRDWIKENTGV
Put plainly: Inhibition of matriptase (unknown origin) using BOC-QAR-AMC as substrate at 10 uM after 15 mins by fluorescence assay relative to control. Summed up: as §1

Series [7] concerns the target T3, Cathepsin G (Homo sapiens) (UniProt P08311).
T3 sequence (whole entry): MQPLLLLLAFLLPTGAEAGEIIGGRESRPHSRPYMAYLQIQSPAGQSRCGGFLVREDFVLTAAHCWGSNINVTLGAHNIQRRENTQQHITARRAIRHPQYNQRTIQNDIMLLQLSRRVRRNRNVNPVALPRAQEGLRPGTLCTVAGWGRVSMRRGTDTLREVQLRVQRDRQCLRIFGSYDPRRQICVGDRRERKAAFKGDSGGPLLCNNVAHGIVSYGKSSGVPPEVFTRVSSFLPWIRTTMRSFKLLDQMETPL
Briefly: Inhibition of human cathepsin G using Suc-Ala-Ala-Pro-Phe-AMC as substrate at 1 uM after 30 mins by fluorescence spectrophotometric method relative to control. Summed up: as §1

In series [8] the target is Coagulation factor X (Homo sapiens) (UniProt P00742). Briefly: Inhibition of factor 10a (unknown origin) at 1 uM after 15 mins by fluorescence assay relative to control. An outline of the steps:
as §1

Series [9] deals with T1, Neutrophil elastase (Homo sapiens). Briefly: Inhibition of human ELA2 using N-MeOSuc-Ala-Ala-Pro-Val-pNA as substrate at 1 uM after 60 mins by spectrophotometric method relative to control. Summed up:
as §1

In series [10] the test system is HepG2. Briefly: Cytotoxicity against human HepG2 cells assessed as reduction in cell viability after 48 hrs by CellTiter-Blue/CytoTox-ONE-based assay. Particulars: HepG2, 48 h. An outline of the steps: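 Human Hep-G2 cells were exposed to compound at concentrations up to 10 µM. The value is reported as viable-50 (µM), the concentration at which 50% of cells remain viable.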

In series [11] the target is T3, Cathepsin G (Homo sapiens). Put plainly: Inhibition of human cathepsin G using Suc-Ala-Ala-Pro-Phe-AMC as substrate at 10 uM after 30 mins by fluorescence spectrophotometric method relative to control. Summed up: as §1
Series [12] addresses T1, Neutrophil elastase (Homo sapiens). Put plainly: Inhibition of elastase (unknown origin) at 10 uM relative to control. Summed up:
as §1

Series [13] concerns the target Serine protease hepsin (Homo sapiens, UniProt P05981). Put plainly: Inhibition of doxycycline induced Hepsin in human MCF10A cells using Boc-QRR-AMC as substrate preincubated for 24 hrs followed by doxycycline induction for 24 hrs and subsequent addition of substrate by fluorescence assay. The class given is cell-based.
Series [14] deals with T4, Chymase (Homo sapiens) (UniProt P23946).
T4 sequence (whole entry): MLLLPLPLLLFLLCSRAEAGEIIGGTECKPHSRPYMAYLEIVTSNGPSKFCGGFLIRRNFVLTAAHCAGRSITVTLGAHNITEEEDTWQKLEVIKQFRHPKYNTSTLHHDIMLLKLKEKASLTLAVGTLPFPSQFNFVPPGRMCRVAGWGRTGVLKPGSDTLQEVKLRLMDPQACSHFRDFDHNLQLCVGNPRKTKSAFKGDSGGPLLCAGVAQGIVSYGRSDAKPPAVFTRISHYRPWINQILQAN
Put plainly: Inhibition of human chymase using Suc-Ala-Ala-Pro-Phe-AMC as substrate at 10 uM after 120 mins by fluorescence spectrophotometric method relative to control. An outline of the steps:
as §1

Series [15] can be described thus: Kinetic solubility of the compound in PBS at pH 7.4 at 6.75 to 200 uM after 90 mins by UV absorbance based assay. The class given is physicochemical. Conditions: read-out: Kinetic_solubility.

Converted amounts (≈) assume the structure as drawn.

Coagulation factor X (Homo sapiens), sequence (P00742 41-179 limits assumed): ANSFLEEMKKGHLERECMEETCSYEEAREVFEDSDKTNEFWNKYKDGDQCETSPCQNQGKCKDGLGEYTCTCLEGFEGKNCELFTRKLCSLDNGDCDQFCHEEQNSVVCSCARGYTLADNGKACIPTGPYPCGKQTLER
Coagulation factor X (Homo sapiens), sequence (P00742 235-488 limits assumed): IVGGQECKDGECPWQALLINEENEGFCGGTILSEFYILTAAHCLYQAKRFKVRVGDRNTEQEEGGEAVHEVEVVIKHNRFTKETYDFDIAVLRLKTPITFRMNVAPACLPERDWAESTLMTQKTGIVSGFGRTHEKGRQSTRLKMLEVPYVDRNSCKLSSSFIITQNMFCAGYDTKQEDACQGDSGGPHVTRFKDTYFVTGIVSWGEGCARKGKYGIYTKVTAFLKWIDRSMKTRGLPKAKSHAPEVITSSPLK
Serine protease hepsin, sequence (P05981 1-162 limits assumed): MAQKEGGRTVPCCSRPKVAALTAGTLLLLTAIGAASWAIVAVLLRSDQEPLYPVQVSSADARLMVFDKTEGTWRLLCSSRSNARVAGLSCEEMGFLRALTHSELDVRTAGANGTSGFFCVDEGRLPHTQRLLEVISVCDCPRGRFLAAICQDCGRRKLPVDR
Serine protease hepsin, sequence (P05981 163-417 limits assumed): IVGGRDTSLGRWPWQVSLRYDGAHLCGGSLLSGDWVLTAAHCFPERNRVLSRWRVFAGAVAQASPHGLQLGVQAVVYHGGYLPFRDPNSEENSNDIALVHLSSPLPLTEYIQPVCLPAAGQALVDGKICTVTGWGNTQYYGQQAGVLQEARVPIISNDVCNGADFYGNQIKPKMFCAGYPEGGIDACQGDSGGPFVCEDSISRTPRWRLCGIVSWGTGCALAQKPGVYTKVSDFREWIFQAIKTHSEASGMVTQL

As a reminder, the inhibition is the drop in the measured response relative to a control, in per cent. By IC50 is commonly meant the concentration needed to halve the response being measured. On to `Cc1ccc(S(=O)(=O)N[C@@H](C(=O)Nc2ccc(C(=N)N)cc2)C2CCCCC2)cc1`, for which the inhibition in [1] was less than 10%; in series [2] it was 11%; in series [3], less than 10%; in series [4] it was 98%; in [6] it was less than 10%; in [7], less than 10%. Besides, the inhibition in series [8], in [9], in series [11], in series [12] and in [14] was less than 10% each time. Further, the IC50 in series [5] is 10 to 1950 µM; in series [10] it was greater than 10 µM; in series [13], 0.99 µM. In series [15], the solubility kinetic at 1.5 h was greater than 200 µM.

For `N=C(N)c1ccc(NC(=O)[C@H](NS(=O)(=O)c2ccc(F)cc2)C2CCCCC2)cc1`, the inhibition in series [1] was less than 10%; in series [2] it was less than 10%; in series [3] it was less than 10%; in series [4], 91%; in [6], less than 10%; in series [7], less than 10%. For the same molecule, the inhibition in series [8], in [9], in series [11], in [12] and in [14] was less than 10% in each case. Moreover, the IC50 is 280 µM in series [5], greater than 10 µM in [10] and 1.29 µM in series [13]. Moreover, the solubility kinetic at 1.5 h in [15] was found to be 200 µM (≈ 86.5 µg/mL).

Regarding `Cc1ccc(S(=O)(=O)N[C@@H](C(=O)Nc2ccc(C(=N)N)cc2)c2ccccc2)cc1`, the inhibition in series [1] was less than 10%; in series [2] it was less than 10%; in [3], less than 10%; in series [4], 80%; in series [6], less than 10%; in series [7] it was less than 10%. In addition, the inhibition in series [8], in series [9], in series [11], in series [12] and in [14] was less than 10% each time. The IC50 in series [5] is 140 µM; in [10], greater than 10 µM; in series [13] it was 0.1 µM. For the same molecule, the solubility kinetic at 1.5 h in [15] is greater than 200 µM.
